In brackets after ≈: the same amount, converted by molar mass. Where only a bound is given, the exact number is not on record here.

Data set [1] concerns Arthrodermataceae. In words: Antifungal activity against dermatophytes at 28 degC after 7 days by broth microdilution test. The data set is classed as functional. The note with it: 168 h. In a few lines: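 Ten clinical isolates (two M. canis, five M. gypseum, three T. mentagrophytes) tested by NCCLS M38-A broth microdilution in MOPS-buffered RPMI 1640, pH 7.0, over 0.25–128 µg/mL. Conidial/hyphal suspension from PDA slants (28 °C, 7 days) adjusted to 65–70% transmittance at OD530, then diluted 1:50.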
For orientation: Broth dilution looks for growth in wells or tubes with falling amounts of substance.

The subject of data set [2] is Arthrodermataceae. In words: Antifungal activity against dermatophytes at 28 degC after 5 days by broth microdilution test. The note with it: for MFC: Arthrodermataceae.
For data set [3], the system named is Arthrodermataceae. The data set can be described thus: Antifungal activity against dermatophytes at 28 degC after 48 to 96 hrs by broth microdilution test.
For data set [4], the system named is Candida albicans. The data set can be described thus: Antifungal activity against Candida albicans ATCC 10261 at 35 degC after 48 to 96 hrs by broth microdilution test. The note with it: for MFC: Candida albicans, ATCC 10261, read-out: MFC. The format is functional. In a few lines:
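Minimal fungicidal concentration for Candida. […] MFC is the lowest concentration allowing fewer than two colonies (99% killing).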

For another data set, the system named is Candida parapsilosis. In words: Antifungal activity against Candida parapsilosis ATCC 22019 at 35 degC after 48 hrs by broth microdilution test. The format is functional. The note with it: Lodderomyces parapsilosis, ATCC 22019, 48 h; for MFC: read-out: MFC; for MIC: read-out: MIC. In a few lines:
(§1)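 Broth microdilution per NCCLS M27-A2. Stocks in 100% DMSO, diluted in RPMI 1640 with 0.165 M MOPS at pH 7.0; final range 0.25–128 µg/mL. Inoculum 1000–5000 cells/mL from SDA subcultures. […] C. parapsilosis ATCC22019 served as QC strain.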

The subject of data set [5] is Candida albicans. In words: Antifungal activity against Candida albicans ATCC 10261 at 35 degC after 48 hrs by broth microdilution test. The format is functional. The following applies: Candida albicans, ATCC 10261, 48 h; for MIC: read-out: MIC; for MIC50: read-out: MIC50; for MIC90: read-out: MIC90. Summed up:
as §1

Data set [6] can be described thus: Cytotoxicity against human U937 cells assessed as reduction of cell viability after 24 hrs by MTT assay. The format is cell-based, U-937. In a few lines: (§2)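 U937 and K562 cells, from ATCC, plated at 5 × 10^4/mL in phenol-red-free RPMI-1640 with 20% FBS and penicillin/streptomycin. Compounds added 2 h later at 25–100 µg/mL, then 24 h at 37 °C. MTT at 1 mg/mL for 3 h, formazan dissolved in isopropanol with 0.1 N HCl, absorbance read at 570 nm. CC50 is the concentration reducing viability by 50% versus the drug-free control.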
In general terms: Tetrazolium dyes change colour on reduction, which living cells bring about.

Data set [7] in a line: Cytotoxicity against human K562 cells after assessed as reduction of cell viability 24 hrs by MTT assay. The data set is classed as cell-based. In a few lines: as §2

For `Cc1ccc(C(CCn2ccnc2)Oc2ccc(C(C)(C)C)cc2)cc1` (centres undefined), in the data set with Arthrodermataceae [1], the MIC – broadly, the least concentration at which growth counts as inhibited – came to 11.2 µg/mL (≈ 32.1 µM); the MIC50 (in general, an inhibitory concentration at the 50% level, which refers to growth in some studies and to a panel of isolates in others) is 8 µg/mL (≈ 23 µM); the MIC90 (as a rule, an inhibitory concentration at the 90% level, which refers to growth in some studies and to a panel of isolates in others) was found to be 16 µg/mL (≈ 45.9 µM). In addition, in the data set on Arthrodermataceae [2], the MFC90 was found to be 16 µg/mL (≈ 45.9 µM) and the MFC – broadly, the smallest concentration meeting the test's criterion for killing the fungus – was found to be 14.4 µg/mL (≈ 41.3 µM). This compound also came in with an MFC50 against Arthrodermataceae [3] of 16 µg/mL (≈ 45.9 µM). In the data set with Candida albicans [4], the MFC50 amounted to 64 µg/mL (≈ 184 µM), the MFC90 was found to be 64 µg/mL (≈ 184 µM) and the minimum fungicidal concentration (MFC) is 58 µg/mL (≈ 166 µM). In the data set with Candida parapsilosis, the minimum fungicidal concentration (MFC) stood at 16 µg/mL (≈ 45.9 µM) and the MIC was determined as 8 µg/mL (≈ 23 µM). Also, in the data set with Candida albicans [5], the MIC worked out at 52.1 µg/mL (≈ 150 µM), the MIC50 stood at 64 µg/mL (≈ 184 µM) and the MIC90 is 64 µg/mL (≈ 184 µM).

Consider `Clc1cccc(Cl)c1OC(CCn1ccnc1)c1ccccc1` (centres undefined), for which, in the data set on Arthrodermataceae [1], the lowest concentration to inhibit growth (MIC) was 7.6 µg/mL (≈ 21.9 µM), the MIC50 stood at 8 µg/mL (≈ 23 µM) and the MIC90 was 8 µg/mL (≈ 23 µM). For the same compound, in the data set with Arthrodermataceae [2], the MFC90 was 32 µg/mL (≈ 92.2 µM) and the MFC was 28.8 µg/mL (≈ 82.9 µM). In the data set with Arthrodermataceae [3], this compound had an MFC50 of 32 µg/mL (≈ 92.2 µM). Also, in the data set with Candida albicans [4], the MFC50 worked out at 64 µg/mL (≈ 184 µM), the MFC90 turned out to be 64 µg/mL (≈ 184 µM) and the MFC is 64 µg/mL (≈ 184 µM). Besides, in the data set with Candida parapsilosis, the MFC was determined as 32 µg/mL (≈ 92.2 µM) and the MIC came out at 2 µg/mL (≈ 5.76 µM). In the data set on Candida albicans [5], the minimum inhibitory concentration (MIC) was found to be 46.2 µg/mL (≈ 133 µM), the MIC50 was 64 µg/mL (≈ 184 µM) and the MIC90 was 64 µg/mL (≈ 184 µM).

In the data set with Arthrodermataceae [1], `Clc1cc(Cl)cc(OC(CCn2ccnc2)c2ccccc2)c1` (centres undefined) had an MIC of 7.2 µg/mL (≈ 20.7 µM), an MIC50 of 8 µg/mL (≈ 23 µM) and an MIC90 of 8 µg/mL (≈ 23 µM). In the data set with Arthrodermataceae [2], this compound registered an MFC90 of 16 µg/mL (≈ 46.1 µM) and an MFC of 15 µg/mL (≈ 43.2 µM). Moreover, in the data set on Arthrodermataceae [3], the MFC50 came out at 16 µg/mL (≈ 46.1 µM). In the data set with Candida albicans [4], the MFC50 stood at 32 µg/mL (≈ 92.2 µM), the MFC90 was 64 µg/mL (≈ 184 µM) and the MFC was 29.8 µg/mL (≈ 85.8 µM). For the same compound, in the data set with Candida parapsilosis, the MFC was found to be 4 µg/mL (≈ 11.5 µM) and the minimum inhibitory concentration (MIC) amounted to 0.5 µg/mL (≈ 1.44 µM). In the data set on Candida albicans [5], the MIC was found to be 13.8 µg/mL (≈ 39.7 µM), the MIC50 came to 16 µg/mL (≈ 46.1 µM) and the MIC90 was found to be 16 µg/mL (≈ 46.1 µM).

For the compound `Fc1ccc(C(CCn2ccnc2)Oc2c(Cl)cccc2Cl)cc1` (centres undefined), in the data set with Arthrodermataceae [1], inhibition of growth (MIC) required 6.4 µg/mL (≈ 17.5 µM), the MIC50 was 8 µg/mL (≈ 21.9 µM) and the MIC90 was 8 µg/mL (≈ 21.9 µM). Besides, in the data set on Arthrodermataceae [2], the MFC90 was 16 µg/mL (≈ 43.8 µM) and the minimal fungicidal concentration (MFC) was found to be 15 µg/mL (≈ 41.1 µM). Also, in the data set on Arthrodermataceae [3], the MFC50 is 16 µg/mL (≈ 43.8 µM). In the data set with Candida albicans [4], the MFC50 came out at 32 µg/mL (≈ 87.6 µM), the MFC90 stood at 128 µg/mL (≈ 350 µM) and the MFC came out at 78.9 µg/mL (≈ 216 µM). Moreover, in the data set with Candida parapsilosis, the MFC was determined as 32 µg/mL (≈ 87.6 µM) and the MIC was determined as 4 µg/mL (≈ 11 µM). In the data set with Candida albicans [5], the minimum inhibitory concentration (MIC) was found to be 36.1 µg/mL (≈ 98.8 µM), the MIC50 amounted to 8 µg/mL (≈ 21.9 µM) and the MIC90 amounted to 64 µg/mL (≈ 175 µM).

With `CCc1ccc(OC(CCn2ccnc2)c2ccc(Cl)cc2)cc1` (centres undefined), the 50% cytotoxic concentration (CC50) (usually the concentration at which the toxic effect on the cells reaches its halfway point) at 24 h in data set [6] amounted to 265 µM. For the same compound, in the data set with Candida albicans [4], the MFC50 amounted to 8 µg/mL (≈ 23.5 µM), the MFC90 came out at 16 µg/mL (≈ 46.9 µM) and the MFC is 12.5 µg/mL (≈ 36.7 µM). In the data set with Candida parapsilosis, the MFC was 16 µg/mL (≈ 46.9 µM) and the MIC was 8 µg/mL (≈ 23.5 µM). In the data set with Candida albicans [5], the MIC is 6.5 µg/mL (≈ 19.1 µM), the MIC50 was found to be 8 µg/mL (≈ 23.5 µM) and the MIC90 came out at 8 µg/mL (≈ 23.5 µM). Besides, in data set [7], the CC50 at 24 h stood at 185 µM.

In the data set with Arthrodermataceae [1], `Cc1ccc(OC(CCn2ccnc2)c2ccc(Cl)cc2)c(C)c1` (centres undefined) had an MIC of 32.5 µg/mL (≈ 95.3 µM), an MIC50 of 32 µg/mL (≈ 93.9 µM) and an MIC90 of 32 µg/mL (≈ 93.9 µM). In the data set on Arthrodermataceae [2], this compound registered an MFC90 of 64 µg/mL (≈ 188 µM) and an MFC of 58 µg/mL (≈ 170 µM). Also, in the data set on Arthrodermataceae [3], the MFC50 is 64 µg/mL (≈ 188 µM). In the data set with Candida albicans [4], the MFC50 was 32 µg/mL (≈ 93.9 µM), the MFC90 came out at 32 µg/mL (≈ 93.9 µM) and the MFC is 28 µg/mL (≈ 82.1 µM). Further, in the data set with Candida parapsilosis, the minimal fungicidal concentration (MFC) was 32 µg/mL (≈ 93.9 µM) and the minimal inhibitory concentration (MIC) was found to be 8 µg/mL (≈ 23.5 µM). Further, in the data set on Candida albicans [5], the MIC was 13.5 µg/mL (≈ 39.6 µM), the MIC50 is 16 µg/mL (≈ 46.9 µM) and the MIC90 came out at 16 µg/mL (≈ 46.9 µM).

In the data set with Arthrodermataceae [1], `Clc1ccc(C(CCn2cncn2)Oc2ccc(Cl)cc2Cl)cc1` (centres undefined) had an MIC of 10.4 µg/mL (≈ 27.2 µM), an MIC50 of 8 µg/mL (≈ 20.9 µM) and an MIC90 of 16 µg/mL (≈ 41.8 µM). Besides, in the data set on Arthrodermataceae [2], the MFC90 is more than 128 µg/mL and the MFC turned out to be 138 µg/mL (≈ 360 µM). For the same compound, the MFC50 in the data set on Arthrodermataceae [3] stood at 32 µg/mL (≈ 83.6 µM). Moreover, in the data set on Candida albicans [4], the MFC50 was more than 128 µg/mL, the MFC90 was more than 128 µg/mL and the MFC was more than 128 µg/mL. Further, in the data set on Candida parapsilosis, the MFC came out at 64 µg/mL (≈ 167 µM) and the minimum inhibitory concentration (MIC) is 32 µg/mL (≈ 83.6 µM). For the same compound, in the data set on Candida albicans [5], the MIC was more than 128 µg/mL, the MIC50 is more than 128 µg/mL and the MIC90 was more than 128 µg/mL.

Source of the values: ChEMBL document CHEMBL1157464, “1-[(3-Aryloxy-3-aryl)propyl]-1H-imidazoles, new imidazoles with potent activity against Candida albicans and dermatophytes. Synthesis, structure-activity relationship, and molecular modeling studies” (J Med Chem, 2008).
